Screens: PubChem BioAssay, The Scripps Research Institute Molecular Screening Center
OX1R antag-1: OX1R (HCRTR1) antagonists, primary screen, fluorescence, CHO/OX1R cells, Fluo-8 calcium, orexin A. AID 434989, 2010. Orexin/Hypocretin receptor type 1 (Homo sapiens), O43613. 330,000 tested, 0.43% active. inhibition, % at 5 µM. Fluo-8 calcium fluorescence;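 active = inhibition above its plate's threshold, mean inhibition of all tested compounds on the plate plus 3 SD, cut at about 37% in these data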
Target sequence (O43613 whole entry, looked up): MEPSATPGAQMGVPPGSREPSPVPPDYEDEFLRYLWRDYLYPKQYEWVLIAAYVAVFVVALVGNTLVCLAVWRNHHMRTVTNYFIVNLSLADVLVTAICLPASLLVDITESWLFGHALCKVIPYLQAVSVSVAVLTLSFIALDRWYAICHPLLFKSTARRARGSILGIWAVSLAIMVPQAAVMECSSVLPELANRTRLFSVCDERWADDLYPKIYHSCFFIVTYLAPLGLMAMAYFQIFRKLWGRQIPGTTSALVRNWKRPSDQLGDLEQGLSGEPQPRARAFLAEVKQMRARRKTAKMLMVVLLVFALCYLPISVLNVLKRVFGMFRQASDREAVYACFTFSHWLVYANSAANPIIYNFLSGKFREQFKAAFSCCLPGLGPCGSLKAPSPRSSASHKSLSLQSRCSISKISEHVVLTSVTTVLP
OX1R antag-2: antagonists of human orexin 1 receptor (OX1R) | Orexin/Hypocretin receptor type 1 (Homo sapiens), O43613 | OX1R-expressing cells, FRET antagonist read-out | inhibition, % at 6.6 µM | 330,000 tested, 1.8% active | AID 485270, 2010; in the data active = inhibition mostly above about 38%, no sharp cut-off; inactive = mostly below about 40%
TAAR1 antagonist: human TAAR1 antagonists, primary screen, Fluo-8 calcium fluorescence, CHO RD-HGA16 cells; antagonist; inhibition, % at 3 µM; 360,000 tested, 1.5% active; AID 624466, 2012;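 active = inhibition above a per-plate cutoff, the mean inhibition of test compounds on that plate plus 3 SD, cut at about 49% in these data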
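Test system – hTAAR1-expressing CHO RD-HGA16 cells, Gα16-coupled · Also added – β-PEA at EC80 concentration, post-compound challenge · Compound – 3 µM, single point · Incubation – dye loading 75 min at 37 °C, then 30 min room temperature · Measured by – Fluo-8 intracellular calcium dye fluorescence, real-time kinetic reads · Benchmarks – vehicle and agonist controls · Replicates – singlicate, one well per test compound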
TAAR1 agonist: human TAAR1 agonists, primary screen, Fluo-8 calcium fluorescence, CHO RD-HGA16 cells; Trace amine-associated receptor 1 (Homo sapiens), Q96RJ0; vehicle wells 0%, saturating PEA agonist 100%; activation, % at 3 µM; 360,000 tested, 0.99% active; AID 624467, 2012;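 active = activation above the mean activation of all test compounds in the run plus 3 SD, cut at about 38% in these data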
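Test system: RD-HGA16 (CHO) cells co-expressing Gα16 and hTAAR1; dosing: one-point dosing at 3 µM (nominal); timing: 17-24 h seeding, 75 min 37 °C dye, 30 min RT; signal: kinetic Fluo-8 calcium fluorescence; read-out basis: % activation relative to PEA EC100 response; controls: DMSO and PEA EC100; replicates: n 1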
CHO parental Ca: ATP-evoked calcium signal inhibitors, parental CHO, primary screen, counter-screen for OX1R antagonist project, cell-based, fluorescence, Fluo-8 calcium dye; parental CHO-K1, ATP-induced calcium, Fluo-8 fluorescence; 330,000 tested, 0.63% active; AID 463079, 2010; inhibition, % at 5.6 µM;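 active = inhibition above that plate's mean sample inhibition plus 3 SD, cut at about 26% in these data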
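Assay system: untransfected parental CHO cell line. Also added: ATP agonist challenge. Dosing: one dose, 5.6 µM nominal. Measured by: Fluo-8 fluorescence. Read-out: % inhibition. Benchmarks: ATP wells versus no-ATP DMSO wells. Repeats: no replicates.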
A number is an active result; n = inactive; x = not tested or not shown. The list is not random: actives were taken first. Their share in the collection is about 3.9%.

SMILES	OX1R antag-1	OX1R antag-2	TAAR1 antagonist	TAAR1 agonist	CHO parental Ca
COc1cccc(OC)c1C(=O)Nc1cccc(NC(=O)c2cccs2)c1	n	n	n	n	n
Cc1ccc(S(=O)(=O)N2CCOCC2)cc1NC(=O)COC(=O)CNC(=O)c1ccccc1	n	n	n	n	n
CC(=O)Nc1ccc(S(=O)(=O)N(CC(=O)NCC2CCCO2)Cc2ccccc2Cl)cc1 (centres undefined)	x	x	n	n	x
c1ccc2c(c1)CCN(c1ncnc3c1[nH]c1ccccc13)C2	80	80	58	n	66
COC(=O)c1cc2c(c3c4cc(OC)ccc4n(S(C)(=O)=O)c13)C(=O)N(C)C2	x	x	n	n	x
COc1cc(NC(=O)c2ccc3c(c2)OCO3)c2ncccc2c1	n	67	n	n	n
CC(=O)c1ccc(OCCCC(=O)OCC(=O)Nc2c(C)nn(-c3ccccc3)c2C)cc1	n	n	n	n	n
CCCCn1nnnc1C(c1cc2ccccc2o1)N1CCN(C(=O)OCC)CC1 (centres undefined)	x	x	n	n	x
O=C(c1ccccc1)c1ccc(N2CCN(C(=O)c3ccc(F)cc3F)CC2)c(F)c1	x	x	n	n	x
O=[N+]([O-])c1cncc([N+](=O)[O-])c1Nc1cccc(O)c1	n	56.4	n	n	n
CC1(c2ccc([N+](=O)[O-])cc2)NC(=O)N(CC(=O)Nc2cccnc2Cl)C1=O (centres undefined)	n	n	n	57	n
CC(C)NC(=O)c1ccc(COc2ccc(C(C)(C)C)cc2)o1	n	n	n	n	66
O=C(Nc1cccc2cccnc12)c1ccc2c(c1)OCCO2	n	67	n	n	n
O=C(Nc1cccc([N+](=O)[O-])c1)c1ccc([N+](=O)[O-])o1	x	x	n	n	x
CCCC(=O)N1CCCC(c2cc(C(=O)NCc3ccc(F)cc3)no2)C1 (centres undefined)	x	x	n	n	x
O=C(CN1CCCCCC1)Nc1cc([N+](=O)[O-])ccc1Cl	n	62	n	n	n
Nc1c2ccccc2nc2ccccc12	n	n	n	n	n
Cn1nnnc1SCC(=O)Nc1cc(S(=O)(=O)N2CCCCC2)ccc1Cl	n	n	n	n	n
O=c1cc(CN(Cc2ccccc2)Cc2ccccc2)c2c(ccc3ccccc32)o1	x	x	n	n	x
O=C(NC1CCCC1)C(c1cccnc1)N(CCc1ccccc1)C(=O)c1ccco1 (centres undefined)	n	57	n	n	n
Cc1ccc2c(COC(=O)c3ccccc3OC(F)F)cc(=O)oc2c1	n	n	54	n	n
O=C(CSc1nc(-c2ccccc2)c(-c2ccccc2)[nH]1)Nc1ccc2c(c1)OCO2	n	50.4	n	n	n
N#C/C(=C/c1ccc(-c2cc([N+](=O)[O-])ccc2Cl)o1)C(N)=O	n	54	n	n	n
Nc1cc(C(=O)O)c(Oc2ccc(Cl)cc2Cl)cc1C(=O)O	n	61.3	n	n	n
CC(C)C[C@H]1CN=C(Nc2ccccc2)N1CC1CCCC1	n	n	n	n	n
SMILES	OX1R antag-1	OX1R antag-2	TAAR1 antagonist	TAAR1 agonist	CHO parental Ca
CNc1nc(-c2ccc3c(c2)CCN3C(=O)c2ccccc2F)cs1	x	x	53	n	x
O=C1CC2c3cc(Br)ccc3CCN2C(=O)CN1Cc1ccccc1 (centres undefined)	x	x	n	n	x
COc1ccccc1Nc1c([N+](=O)[O-])cncc1[N+](=O)[O-]	n	n	n	n	n
O=C1c2c(O)ccc(O)c2C(=O)c2c(NCCNCCO)ccc(NCCNCCO)c21	n	64.7	n	n	n
Cc1cc(O)cc(=O)n1-c1cccc(C(F)(F)F)c1	x	x	n	n	x
C=CC[C@@H](CC(=O)N(CCO)Cc1ccccc1)C(=O)N[C@H](C)COC(=O)[C@@H](CC=C)Cc1ccc(F)cc1	n	n	n	n	n
CCOc1ccccc1CN1CCNC(=O)C1CC(=O)NC1CCCCCCC1 (centres undefined)	n	n	n	n	n
COc1ccccc1/C=C/CN1CCCC(CO)(Cc2cccc(Cl)c2)C1 (centres undefined)	61	69	n	n	34
CCOc1ccccc1NCc1cc(=O)oc2cc(C)ccc12	n	47	n	n	n
COCCNC(=O)C1CCC(CNS(=O)(=O)c2ccccc2)CC1 (centres undefined)	n	n	n	n	n
CN(C)CCNc1ccc(-c2nn(C)c(=O)c3ccccc23)cc1[N+](=O)[O-]	n	42	n	n	n
CCN(CC)c1ccc(/C=C/c2nc3ccccc3s2)cc1	n	n	x	x	n
COCOCCn1cc(CN2CCS(=O)(=O)N(Cc3ccc(-c4ccc(Cl)c(Cl)c4)cc3)C(C)C2=O)nn1 (centres undefined)	x	x	59	n	x
O=C(Nc1ccc(OC(F)F)cc1)Nc1cccc(C(F)(F)F)c1	49.7	45.1	n	n	60.1
CN1CCN(S(=O)(=O)c2ccc([N+](=O)[O-])cc2)CC1	n	31	n	n	n
CCN(CC)S(=O)(=O)c1ccc(Cl)c(NC(=O)COc2ccc(OC)cc2)c1	n	n	57.6	n	n
COc1ccc(NC(=O)c2cc3c(=O)n(C)c4ccccc4c3n2C)cc1OC	n	43	n	n	n
COc1ccc(C)cc1NC(=O)c1nn(C)c(C(=O)Nc2cc(C)ccc2OC)c1[N+](=O)[O-]	n	34	n	n	n
CC(=O)OCC1=C(C(=O)OC(C)(C)C)N2C(=O)[C@@H](NC(=O)Cc3ccccc3)[C@H]2SC1	x	x	n	n	x
Clc1ccc(-c2cn3c(n2)-c2ccccc2C3)cc1Cl	n	51	n	n	n
Cc1ccc(N(CC(=O)NCC2CCCO2)C(=O)CCC(=O)Nc2nccs2)cc1 (centres undefined)	n	n	n	n	n
CC1=Nc2ccccc2/C1=C/c1sc(=N)n(-c2nccs2)c1O	64	n	x	x	47
Cc1ccc(S(=O)(=O)Nc2ccc3cc([N+](=O)[O-])ccc3c2[N+](=O)[O-])cc1	x	x	n	n	x
Cc1cc(/C=N/n2cnnc2)c(C)n1-c1ccc(OCc2ccc(Cl)cc2Cl)cc1	53	n	x	x	45
CC1CCCC(C)N1C(=O)COC(=O)CSc1ccc([N+](=O)[O-])cc1 (centres undefined)	x	x	n	n	x
SMILES	OX1R antag-1	OX1R antag-2	TAAR1 antagonist	TAAR1 agonist	CHO parental Ca
CC(=O)Nc1cccc(NC(=O)CSc2n[nH]c(-c3ccccc3)n2)c1	n	47	n	n	n
COc1ccc(Cl)cc1NC(=O)CSc1nc2sccc2c(=O)[nH]1	n	63	n	n	n
COc1ccccc1NS(=O)(=O)c1cccc(NC(=O)Nc2cccc(Cl)c2)c1	n	n	78.9	n	30.5
CCOC(=O)c1nc(Nc2ccc(Nc3ccccc3)cc2)c2ccccc2n1	x	x	62.7	n	x
COc1ccc(-c2nc3scc(-c4ccccc4)n3n2)cc1	n	67	n	n	n
O=C(C1=C(O)C(=O)N(CC2CCCO2)C1c1cccc(Cl)c1)c1ccco1 (centres undefined)	n	n	n	n	n
